Laboratory results: ChEMBL document CHEMBL1157783, “Synthesis, characterization and vasculoprotective effects of nitric oxide-donating derivatives of chrysin” (Bioorg Med Chem, 2010)
Active and inactive are the calls of the source. No cut-off for these calls is given here.

Assays:
[1] = target: Aldo-keto reductase family 1 member B1 (Bos taurus, UniProt P16116); test: Inhibition of aldose reductase from calf lense by AR assay
[2] = Inhibition of advanced glycation end product formation in phosphate buffered saline at pH 7.4 after 14 days by fluorospectrophotometry in presence of bovine serum albumin; assay type: physicochemical
[3] = Induction of NO release in phosphate buffered saline of pH 7.4 at 100 uM after 1 hr by Griess assay in presence of L-cysteine; assay type: physicochemical; details: buffer, pH 7.4, 1 h
How it was run: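 Incubated 1 h at 37 °C in PBS pH 7.4 with L-cysteine. Reaction mixture treated with Griess reagent (sulfanilamide, N-naphthylethylenediamine dihydrochloride, phosphoric acid) for 10 min at room temperature, then absorbance read at 540 nm. Expressed as percent of a theoretical maximum of 1 mol NO per mol compound. Sodium nitroprusside as positive control.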

HepG2 = test: Increase in glucose consumption in human HepG2 cells at 10 umol/L after 24 hrs by enzymatic method relative to control blank; assay type: functional, cell-based
How it was run: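 HepG2 cells in high-glucose DMEM with 10% FBS, grown to 80–90% confluence, switched to DMEM with 1% FBS for 12 h, then treated 24 h in the same medium. Medium glucose measured enzymatically with a kit. Consumption taken as blank-well glucose minus remaining glucose, then adjusted for cell number by MTT. Vehicle 0.1% DMSO; mean S.D., n = 3.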

Structure (SMILES) | IC50 [1] | IC50 [2] | Activity [3] | Activity (HepG2)
O=c1cc(-c2ccccc2)oc2cc(OCCO[N+](=O)[O-])cc(O)c12 | 0.49 µM | ≥ 300 µM | 1.67% | Active
CC(=O)Oc1cc(OCCO[N+](=O)[O-])cc2oc(-c3ccccc3)cc(=O)c12 | 0.86 µM | ≥ 300 µM | 1.68% | 
CC(=O)Oc1cc(OCCCCO[N+](=O)[O-])cc2oc(-c3ccccc3)cc(=O)c12 | 0.39 µM | ≥ 300 µM | 1.48% | 
N=C(N)NN [PIMAGEDINE] |  | 826 µM |  | 
CC(=O)Oc1cc(OCCCCCCO[N+](=O)[O-])cc2oc(-c3ccccc3)cc(=O)c12 | 0.42 µM | ≥ 300 µM | 1.43% | 
O=c1cc(-c2ccccc2)oc2cc(OCCCCCCO[N+](=O)[O-])cc(O)c12 | 0.71 µM | ≥ 300 µM | 1.21% | Active
O=c1cc(-c2ccccc2)oc2cc(O)cc(O)c12 [CHRYSIN] | 7.79 µM | 63.5 µM |  | inactive

More lines, main results first:

IC50 [1] | IC50 [2] | Activity [3] | Structure (SMILES) | Activity (HepG2)
0.3 µM | 43.9 µM | 1.77% | O=C(CCO[N+](=O)[O-])OCOc1cc(O)c2c(=O)cc(-c3ccccc3)oc2c1 | 
0.29 µM | 75.5 µM | 1.43% | O=c1cc(-c2ccccc2)oc2cc(OCCCCO[N+](=O)[O-])cc(O)c12 | Active
0.21 µM | 138 µM | 1.38% | O=C(CCCCCCO[N+](=O)[O-])OCOc1cc(O)c2c(=O)cc(-c3ccccc3)oc2c1 | Active
0.13 µM | 52.5 µM | 1.26% | O=C(CCCCO[N+](=O)[O-])OCOc1cc(O)c2c(=O)cc(-c3ccccc3)oc2c1 | Active
